# High-throughput results: PubChem BioAssay, Broad Institute
# Sampled rows, rich in hits. Any-hit rate of the full collection: about 3.5%.
# PGC1a acetyl inh – inhibitors of PGC1a acetylation signal, primary screen, cell-based, U2OS, AlphaScreen, inhibitor mode; AlphaScreen anti-acetyl-lysine; with virally co-expressed GCN5 acetyltransferase; inhibition, % at 15.6 µM; 350,000 compounds, 0.17% hits; AID 651687, 2012;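 active means every replicate shows inhibition of at least 40%; inconclusive means mean inhibition at least 40% but some replicate below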;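 further: 0% = neutral control wells and 100% = positive control wells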
# PglD DTNB – C. jejuni PglD acetyltransferase inhibitors, primary screen, biochemical, DTNB colorimetric, single point; UDP-N-acetylbacillosamine N-acetyltransferase PglD (Campylobacter jejuni); purified PglD enzyme, DTNB colorimetric CoA detection; inhibition, % at 12.5 µM; 360,000 compounds, 0.098% hits; in the data active means inhibition above about 16%, passing the limit was not always enough; inconclusive means no clear call, values can overlap the other calls
# DENV2 CPE – inhibitors of DENV2 cytopathic effect, primary screen, cell-based, plate reader, single concentration | CPE inhibition, % at 9.99 µM | 350,000 compounds, 1.7% hits | DENV2-infected cells, cytopathic effect rescue | AID 651640, 2012; in the data active means CPE inhibition above about 20%, passing the limit was not always enough; inconclusive means no clear call, values can overlap the other calls; tested in BHK-21 cells;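 further: 0% = median of neutral control wells and 100% = median of positive control wells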
# rRNA inh HTS – reduced GFP signal of wild-type E. coli, primary screen, bacterial rRNA inhibitor project, GFP/RFP fluorescence, OD600, single point; 350,000 compounds, 1.6% hits; E. coli WT GFP vs humanized-ribosome RFP mutants, 24 h; stronger effect = lower value; DMSO median 0, no signal -100; GFP signal change (wild-type ribosome), % (no concentration beside the values);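 active means significant combined selectivity score with lowered wild-type GFP, culture density cut under 30%, mutant RFP and density less affected; inactive means any of these conditions unmet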
# FN deposit inh – inhibitors of fibronectin matrix deposition, primary screen, AH1F cells, Alexa488-fibronectin fluorescence, plate reader; AH1F fibroblasts, overnight; inhibition, % at 12.6 µM; 350,000 compounds, 0.086% hits; AID 743247, 2014;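 active means mean inhibition across replicates of 30% or more, regardless of how many single replicates reach that level; inconclusive means mean under 30% yet at least half of replicates reach 30%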;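 further: positive control wells lacked labelled fibronectin entirely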
#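 Assay system: AH1F fibroblast monolayer, labelled fibronectin deposition. Amount: 10000 cells per well. Also added: labelled fibronectin 24 nM. Compound: single-point pinned compound. Incubation: cell attachment 1 h, compound and FN exposure overnight. Detection: fluorescence after three HBSS washes, excitation 485 nm, emission 525 nm. Read-out: inhibition of fibronectin deposition signal.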
# HIV Env fusion – inhibitors of HIV-1 Env-driven cell-cell fusion, primary screen, HeLa-JRFL effector, CEM21 target cells, luciferase. inhibition, % at 12.3 µM. 360,000 compounds, 1.1% hits;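 active means mean replicate inhibition score of at least 50 and every replicate individually at or above 50; inconclusive means only one of the two criteria met; inactive means mean below 50 and not all replicates reaching 50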;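 further: 0% = plate neutral controls and 100% = maraviroc near 300 nM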
# PglD confirm – PglD acetyltransferase inhibitors, confirmation, biochemical, DTNB absorbance, single point, cherry-picked samples; inhibition, % at 20 µM; 320 tested, under 10 active; shares compounds with PglD DTNB; Purified C. jejuni PglD, DTNB absorbance 412 nm; AID 743156, 2013;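 active means mean inhibition across replicates of at least 20% with every single replicate also at 20% or more; inconclusive means mean inhibition at least 20% but some replicate falls below 20%; inactive means mean inhibition under 20% and not all replicates reach it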;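 further: initial rate of CoA release by acetyl transfer from AcCoA to the UDP-4-amino sugar; 0% = median of neutral control wells and 100% = median of positive control wells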
# COX5a expr inh – inhibitors of PGC-1a-driven COX5a expression, dose response, cell-based, C2C12 myotubes, RT-qPCR, cherry-picked samples; shares compounds with PGC1a acetyl inh; maximal activity, %; C2C12 myotubes PGC-1a adenovirus; 45 tested, under 10 active;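 active means fitted dose curve reaching 40% activity at or below the highest valid dose tested; inconclusive means flat fit between 30% and 70%, or an unusable fit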
# AID743468 – change in PGC-1a target gene PDK4 expression, dose response, C2C12 myotubes, RT-qPCR, cherry-pick; shares compounds with PGC1a acetyl inh; PGC-1a adenovirus, PDK4 mRNA qPCR; PDK4 expression increase, % at 19.5 µM; 45 tested, under 10 active; AID 743468, 2014;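 active means fitted curve reaching a 40% PDK4 expression rise at or below the top valid tested dose; inconclusive means no clear call, values can overlap the other calls; inactive means the rest, including shifts the wrong way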
# The depositor's hits bear a star; u = inconclusive; x = no result shown; ! = a repeat was not active; [ ] = another dose, or the depositor's remark.
SMILES,PGC1a acetyl inh,PglD DTNB,DENV2 CPE,rRNA inh HTS,FN deposit inh,HIV Env fusion,COX5a expr inh,AID743468,others
C[C@H](CO)N1C[C@H](C)[C@H](CN(C)Cc2ccc(Cl)c(Cl)c2)OCCCC[C@H](C)Oc2ccc(NC(=O)Nc3ccc(F)cc3)cc2C1=O,-8.3,-1.7,x,-0.7,x,49.6[16.7 µM],x,x,
O=C(NCCCCc1ccccc1)c1ccccc1F,2.8,-1.9,7.2,-18.0,-3.6,5.4,x,x,
CCCNC(=O)N1CC2(C1)CN(C(C)=O)[C@H](CO)c1[nH]c3cc(OC)ccc3c12,-2.8,x,-7.0,5.1,x,x,x,x,
Cc1ccc(-c2cc(C(=O)N/N=C/c3ccccc3O)n[nH]2)o1,x,-2.4,1.0,-57.0,13.4,-12.3,x,x,
CC1CC(C)CN(C(=O)CSC2=Nc3ccccc3C3=NC(Cc4c[nH]c5ccccc45)C(=O)N23)C1 (centres undefined),x,-2.2,x,x,x,x,x,x,
OC(c1cc(C(F)(F)F)nc2c(C(F)(F)F)cccc12)C1CCCCN1 (centres undefined),-78.1,-5.1,9.6,x,-6.5,-6.7,-26.9,-11.4,
O=C(NCC[C@H]1CC[C@H](NC(=O)C2CCCCC2)[C@@H](CO)O1)c1ccc(F)cc1,-10.7,-0.7,x,-5.3,0.7,1.2[16.7 µM],x,x,
O=C(NCc1cccnc1)c1ccc(-c2ccc(Cl)cc2)o1,x,x,16.3,-2.5,x,7.9,x,x,
CCN(CC)C(=O)c1ccccc1NC(=O)c1ccccc1,8.6,28.5*,-3.7,5.7,5.1,21.9,x,x,PglD confirm=0.2
Cc1ccccc1-n1nnnc1Sc1nnnn1-c1ccccc1,u,-0.3,x,x,x,x,-38.4,-44.3,
C#CCN(C[C@@H]1[C@@H](OC(=O)NCCCCCC)[C@@H](OC(=O)NCCCCCC)Cn2c(=O)ccc(=O)n21)S(=O)(=O)c1ccc(C)cc1,92.0*,2.4,-3.6,-1.2,7.9,-3.1,-39.0,88.0*,
COc1ccc(C(=O)Nc2cccc(NC(=O)c3ccc(OC)c(OC)c3)n2)cc1OC,61.2*,3.0,2.6,-6.5,3.6,16.2,-31.9,43.9*,
COc1ccccc1C#Cc1ccc([C@H]2[C@H](C#N)N(C(=O)C3CCCC3)[C@H]2CO)cc1,64.9*,x,10.3,-0.6,12.8,74.3*[16.7 µM],-32.7,2.7,
CCN(CC(=O)NCc1ccc(Cl)cc1)C(=O)CSCC(=O)Nc1ccc(C)cc1,-83.0,-1.8,-5.3,-8.6,2.3,-2.0,-23.5,-10.0,
Cc1ccc(C(=O)N/N=C/c2ccc(OC(=O)c3ccccc3Cl)cc2)cn1,x,3.7,-2.8,-3.9,0.3,-16.2,x,x,
CCN=C1Sc2nc3ccc(OCC)cc3cc2CN1CCOC,9.0,21.1*,x,x,3.7,-34.8,x,x,PglD confirm=-1.4
CCN(CC)CC(=O)Nc1sc(C)cc1C(=O)c1ccc(C)cc1,-3.2,22.1*,-3.9,-12.8,-1.0,16.9,x,x,PglD confirm=11.1
C[C@H]1CN([C@@H](C)CO)C(=O)c2cc(NC(=O)Nc3ccc(F)cc3)ccc2O[C@@H]1CN(C)C(=O)Nc1ccc2c(c1)OCO2,6.7,x,7.5,7.0,x,14.4[16.7 µM],x,x,
COc1ccccc1C#Cc1ccc([C@@H]2[C@H](C#N)N(C(=O)C3CCC3)[C@H]2CO)cc1,-4.2,-1.8,-8.6,-7.7,4.8,3.9[16.7 µM],x,x,
N#Cc1cc(Oc2cccc3cccnc23)c(-n2nnc3ccccc32)cc1C#N,-138.7,4.3,2.0,-0.5,x,x,-36.8,-50.3,
COc1ccc2c3c(n(C)c2c1)[C@H](CO)N(Cc1ccccc1)CC31CN(C(=O)Nc2cccc(F)c2)C1,x,x,1.5,-1.2,x,-1.9[16.7 µM],x,x,
Cc1cccc(N(Cc2cc3ccccc3[nH]c2=O)C(=O)c2ccco2)c1C,-1.1,31.5*,x,x,x,x,x,x,PglD confirm=3.0
COCCSc1ccccc1C(=O)Nc1cc(C)on1,u,2.8,-3.6,17.6,x,x,-23.2,2.8,
Cc1ccc(S(=O)(=O)N(C)C[C@@H]2Oc3cc(C#Cc4ccncc4)ccc3S(=O)(=O)N([C@@H](C)CO)C[C@H]2C)cc1,59.6*,7.2,4.4,x,x,x,-25.5,-23.1,
CSC1=C(C#N)C(c2ccccc2Cl)C2=C(N1)c1ccccc1C2=O (centres undefined),4.4,3.1,x,x,-18.1,36.9,x,x,
SMILES,PGC1a acetyl inh,PglD DTNB,DENV2 CPE,rRNA inh HTS,FN deposit inh,HIV Env fusion,COX5a expr inh,AID743468,others
COCC#Cc1ccc([C@@H]2[C@@H](CO)N3C(=O)CN(C(=O)c4cccnc4)C[C@H]23)cc1,7.9,x,-10.0,5.6,x,x,x,x,
Cc1ccc(S(=O)(=O)N(C)C[C@@H]2Oc3cc(C#Cc4ccncc4)ccc3S(=O)(=O)N([C@H](C)CO)C[C@H]2C)cc1,u,-14.3,-1.9,-3.2,9.2,x,-49.2,-22.8,
Cc1ccc(Cn2ncc(Cl)c(Cl)c2=O)cc1,-111.8,-3.6,2.1,-10.4,-1.8,8.5,-35.3,11.8,
CCN1CCN(Cc2ccc(NC(=O)c3ccc(C)c(NC(=O)c4c[nH]c5cc(C(F)(F)F)ccc5c4=O)c3)cc2C(F)(F)F)CC1,77.9*!,-0.1,2.5,2.8,-13.3,105.8*!,-30.1,-25.1,
COc1ccc(C(=O)O)cc1S(=O)(=O)N(C)CCc1cccnc1,-0.2,-3.2,x,x,x,x,x,x,
C[C@@H]1CN([C@H](C)CO)C(=O)Cc2cc(NS(=O)(=O)c3ccccc3)ccc2O[C@H]1CN(C)C(=O)Nc1ccccc1,11.1,-2.1,-1.0,2.6,x,-11.1[16.7 µM],x,x,
C[C@H]1CN([C@@H](C)CO)C(=O)c2cccc(NC(=O)Nc3ccccc3)c2O[C@H]1CN(C)C(=O)Nc1ccccc1,5.5,x,x,-4.8,x,7.1[16.7 µM],x,x,
O=C(CCCN1C(=O)/C(=C/c2cccs2)SC1=S)Nc1cccnc1,9.4,x,5.1,4.1,-1.0,7.4,x,x,
Cc1cc(C)cc(N(C(C)C(=O)N2CCCC2)S(C)(=O)=O)c1 (centres undefined),-22.7,74.6*,10.7,5.2,3.9,-5.0,x,x,PglD confirm=-8.6
